In ChEMBL document CHEMBL1152456, “A MurF inhibitor that disrupts cell wall biosynthesis in Escherichia coli” (Antimicrob Agents Chemother, 2007):
pIC50, pKd: −log10 of the molar value. Values after ≈ are worked out from the molar mass of the structure shown. Active and inactive are the calls of the source. No cut-off for these calls is given here. Positions of bridges follow the written chain, without caps; N, C: chain ends. Non-standard residues stand in square brackets, D forms with d. Residues, ends and D or L forms follow the SMILES beside them. Dab = NCC[C@H](N)C(=O)O

Columns and labels:
Escherichia coli [1] = assay: Binding affinity to Escherichia coli MurF assessed as increase in enzyme melting temperature by thermofluor analysis in presence of ATP
Summary of the method: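 ThermoFluor thermal shift binding assay on E. coli MurF run in the presence of ATP; read-out is the change in Tm.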

[2] = Binding affinity to Escherichia coli MurF by HTS assay in absence of ATP
Escherichia coli [3] = assay: Antibacterial activity against LPS-deffective Escherichia coli OC2530 by CLSI broth microdilution method; assay type: functional
Summary of the method: (§1)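 MICs by CLSI broth microdilution in cation-adjusted Mueller-Hinton broth. Strains came from ATCC or an in-house collection; NovaBlue was purchased.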

[4] = Binding affinity to Escherichia coli MurF by HTS assay in presence of ATP
Escherichia coli [5] = assay: Inhibition of Escherichia coli OC2530 MurF assessed as ratio of UDP-MurNAc-tripeptide/UDP-MurNAc-pentapeptide level at 2 times MIC after 30 mins by HPLC
Summary of the method: (§2)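 UDP-precursor pools. 125 ml OC2530 cultures at A600 0.3 treated with 2x MIC compound or DMSO for 30 min. Cells chilled, washed in cold 0.9% NaCl and lysed in cold 5% trichloroacetic acid 30 min on ice. Supernatants ether-extracted six times. UDP-MurNAc-tripeptide and -pentapeptide purified and quantitated. One representative of two independent experiments.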

[6] = Inhibition of Escherichia coli MurF assessed as appearance of UDP-MurNAc-pentapeptide product by HPLC
Summary of the method: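 HPLC assay of E. coli MurF. Enzyme at 4 nM final in 100 mM Tris-Cl pH 8.5, 5 mM ATP, 300 mM NaCl, preincubated 10 min at room temperature with compound or DMSO. D-Ala-D-Ala and a completed Mpl reaction supplying UDP-MurNAc-tripeptide were then added. Reaction ran 15 min at 37°C and was stopped with trifluoroacetic acid. Pentapeptide and tripeptide peaks were quantified by HPLC to give IC50.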

Staphylococcus aureus [7] = assay: Antibacterial activity against Staphylococcus aureus ATCC 29213 by CLSI broth microdilution method; assay type: functional; summary of the method: as §1
Escherichia coli [8] = assay: Ratio of Kd for Escherichia coli MurF in absence of ATP to Kd for Escherichia coli MurF in presence of ATP
Escherichia coli [9] = assay: Antibacterial activity against Escherichia coli NovaBlue by CLSI broth microdilution method; assay type: functional; summary of the method: as §1
Staphylococcus aureus [10] = assay: Antibacterial activity against Staphylococcus aureus OC4172 by CLSI broth microdilution method; assay type: functional; summary of the method: as §1
Escherichia coli [11] = assay: Antibacterial activity against LPS-deffective Escherichia coli OC2530 by CLSI broth microdilution method in presence of permeabilizer polymyxin B nonapeptide; assay type: functional
Staphylococcus aureus [12] = assay: Antibacterial activity against methicillin-resistant Staphylococcus aureus OC2878 by CLSI broth microdilution method; assay type: functional
Summary of the method: (§3)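 Broth microdilution MIC following CLSI method, in cation-adjusted Mueller-Hinton broth; strains from ATCC or the company strain collection.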

Enterococcus faecalis = assay: Antibacterial activity against Enterococcus faecalis ATCC 29212 by CLSI broth microdilution method; assay type: functional; summary of the method: as §1
Escherichia coli [13] = assay: Antibacterial activity against Escherichia coli ATCC 25922 by CLSI broth microdilution method; assay type: functional; summary of the method: as §1
Escherichia coli [14] = assay: Antibacterial activity against Escherichia coli OC2605 by CLSI broth microdilution method; assay type: functional; summary of the method: as §3
Staphylococcus aureus [15] = assay: Antibacterial activity against methicillin-resistant Staphylococcus aureus COL OC3726 by CLSI broth microdilution method; assay type: functional; summary of the method: as §3
Enterococcus faecium = assay: Antibacterial activity against Enterococcus faecium OC3312 by CLSI broth microdilution method; assay type: functional; summary of the method: as §1
Escherichia coli [16] = assay: Antibacterial activity against Escherichia coli OC9040 by CLSI broth microdilution method; assay type: functional; summary of the method: as §1
Escherichia coli [17] = assay: Bactericidal activity against LPS-deffective Escherichia coli OC2530 assessed as log reduction in CFU at 2 times MIC after 30 mins relative to control; assay type: functional
Summary of the method: (§4)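 Killing. OC2530 at mid-log treated with 2x MIC compound. Aliquots taken from replicate Bioscreen wells at set times, serially diluted in PBS, spiral-plated and colonies counted. Mean ± SD of two independent experiments.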

Escherichia coli [18] = assay: Antibacterial activity against LPS-deffective Escherichia coli OC2530 assessed as cell lysis at 2 times MIC by colony forming assay; assay type: functional, organism-based
Escherichia coli [19] = assay: Antibacterial activity against Escherichia coli NovaBlue by CLSI broth microdilution method in presence of permeabilizer polymyxin B nonapeptide; assay type: functional; summary of the method: as §1
Escherichia coli [20] = assay: Bactericidal activity against LPS-deffective Escherichia coli OC2530 assessed as log reduction in CFU at 2 times MIC after 3 hrs relative to control; assay type: functional; summary of the method: as §4
Escherichia coli [21] = assay: Antibacterial activity against Escherichia coli ATCC 25922 by CLSI broth microdilution method in presence of permeabilizer polymyxin B nonapeptide; assay type: functional; summary of the method: as §1
Escherichia coli [22] = assay: Antibacterial activity against mid-log culture of LPS-deffective Escherichia coli OC2530 assessed as cell lysis at 2 times MIC by optical density study; assay type: functional, organism-based
Summary of the method: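 Growth curve. E. coli OC2530 grown with aeration to mid-log (A600 0.3), compound added at 2x MIC final. Samples transferred at once to replicate Bioscreen wells, 37°C with continuous shaking, A580 read every 15 min; 10 wells per culture.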

Pseudomonas aeruginosa = assay: Antibacterial activity against Pseudomonas aeruginosa ATCC 27853 by CLSI broth microdilution method; assay type: functional; summary of the method: as §1
Escherichia coli [23] = assay: Effect on muropeptide composition in LPS-deffective Escherichia coli OC2530 assessed as decrease in UDP-MurNAc-pentapeptide level at 2 times MIC after 30 mins relative to control; assay type: functional; design: scale not given: the % may be the effect or the level left; summary of the method: as §2
Escherichia coli [24] = assay: Effect on muropeptide composition in LPS-deffective Escherichia coli OC2530 assessed as increase in UDP-MurNAc-tripeptide level at 2 times MIC after 30 mins relative to control; assay type: functional; summary of the method: as §2

SMILES	ΔTm (Escherichia coli [1]) [°C]	MIC (Escherichia coli [3]) [µg/mL]	pIC50 [6]	MIC (Staphylococcus aureus [7]) [µg/mL]	pKd [2]	pKd [4]	also measured
Cc1ccc(C(NC(=O)c2ccccc2)c2ccc3cccnc3c2O)cc1 (stereo unspecified)	2.41	32 (≈ 86.9 µM)	6.06	32 (≈ 86.9 µM)	4.48	4.70	Ratio (Escherichia coli [5]): 0.02
CC(C)C[C@@H]1NC(=O)[C@@H](Cc2ccccc2)NC(=O)[C@H](CCN)NC(=O)[C@@H](NC(=O)[C@H](CCN)NC(=O)[C@@H](N)[C@@H](C)O)CCNC(=O)[C@H]([C@@H](C)O)NC(=O)[C@H](CCN)NC(=O)[C@H](CCN)NC1=O [POLYMYXIN B NONAPEPTIDE] (H-T[Dab][Dab][Dab][dF]L[Dab][Dab]T; lactam 3-C)		6.2 (≈ 6.44 µM)		50 (≈ 51.9 µM)			MIC (Escherichia coli [9]): 25 µg/mL (≈ 26 µM)
N[C@@H]1CONC1=O [CYCLOSERINE]		64 (≈ 627 µM)		32 (≈ 313 µM)			MIC (Staphylococcus aureus [10]): 32 µg/mL (≈ 313 µM); MIC (Escherichia coli [11]): 64 µg/mL; MIC (Staphylococcus aureus [12]): 64 µg/mL (≈ 627 µM); MIC (Enterococcus faecalis): 128 µg/mL (≈ 1250 µM); MIC (Escherichia coli [13]): 32 µg/mL (≈ 313 µM); MIC (Escherichia coli [14]): 16 µg/mL (≈ 157 µM); MIC (Staphylococcus aureus [15]): 32 µg/mL (≈ 313 µM); MIC (Enterococcus faecium): 64 µg/mL (≈ 627 µM); MIC (Escherichia coli [16]): 32 µg/mL (≈ 313 µM); Activity (Escherichia coli [17]): 0.5; Activity (Escherichia coli [18]): Active; MIC (Escherichia coli [9]): 64 µg/mL (≈ 627 µM); MIC (Escherichia coli [19]): 64 µg/mL; Ratio (Escherichia coli [5]): 30.3; Activity (Escherichia coli [20]): >5; MIC (Escherichia coli [21]): 32 µg/mL; Activity (Escherichia coli [22]): Active; MIC (Pseudomonas aeruginosa): > 128 µg/mL
COc1cccc(C(=O)NC(/C=C/c2ccccc2)c2cc(Cl)c3cccnc3c2O)c1 (stereo unspecified)	1.81	> 32	5.90	> 32	5.48	5.00	
O=C(Nc1ccc(F)cc1)OC(CCN1CCC(O)(c2ccc(Cl)cc2)CC1)c1ccccc1 (stereo unspecified)		8 (≈ 16.6 µM)	4.59	16 (≈ 33.1 µM)			Activity (Escherichia coli [23]): 50%; MIC (Staphylococcus aureus [10]): 8 µg/mL (≈ 16.6 µM); MIC (Escherichia coli [11]): 4 µg/mL; MIC (Staphylococcus aureus [12]): 16 µg/mL (≈ 33.1 µM); MIC (Enterococcus faecalis): 16 µg/mL (≈ 33.1 µM); MIC (Escherichia coli [13]): > 32 µg/mL; MIC (Escherichia coli [14]): > 32 µg/mL; MIC (Staphylococcus aureus [15]): 16 µg/mL (≈ 33.1 µM); MIC (Enterococcus faecium): 16 µg/mL (≈ 33.1 µM); MIC (Escherichia coli [16]): > 32 µg/mL; Activity (Escherichia coli [17]): 1; Activity (Escherichia coli [18]): Active; MIC (Escherichia coli [9]): > 64 µg/mL; MIC (Escherichia coli [19]): 16 µg/mL; Activity (Escherichia coli [20]): 5; MIC (Escherichia coli [21]): 16 µg/mL; Activity (Escherichia coli [22]): Active; fold change (FC) (Escherichia coli [24]): 15; MIC (Pseudomonas aeruginosa): > 32 µg/mL
O=C(NC(c1ccc2c(c1)OCO2)c1ccc2cccnc2c1O)c1ccccc1 (stereo unspecified)	1.74	32 (≈ 80.3 µM)	6.36	32 (≈ 80.3 µM)	4.30	4.92	Ratio (Escherichia coli [8]): 4
O=C(NC(c1ccccc1F)c1ccc2cccnc2c1O)c1ccccc1 (stereo unspecified)	3.35	16 (≈ 43 µM)	6.10	32 (≈ 85.9 µM)	4.70	4.70	

Further lines, with some results ahead:

ΔTm (Escherichia coli [1]) [°C]	MIC (Escherichia coli [3]) [µg/mL]	pIC50 [6]	MIC (Staphylococcus aureus [7]) [µg/mL]	SMILES	pKd [2]	pKd [4]	also measured
2.86	8 (≈ 19.3 µM)	4.80	32 (≈ 77.2 µM)	COc1ccc(C(NC(=O)c2ccccc2)c2ccc3cccnc3c2O)cc1OC (stereo unspecified)	4.00	4.85	Ratio (Escherichia coli [8]): 4; Ratio (Escherichia coli [5]): 0.04
1.82	> 32	6.48	> 32	COc1ccc(C(NC(=O)c2cccc(OC)c2)c2cc(Cl)c3cccnc3c2O)cc1 (stereo unspecified)	5.60	4.96	
2.2	> 32	5.72	> 32	COc1cccc(C(=O)NC(c2ccccc2OC)c2cc(Cl)c3cccnc3c2O)c1 (stereo unspecified)	5.00	4.85	
0.74	> 64	4.60	> 64	COc1ccc(C(=O)NC(c2ccc(OC)c(OC)c2)c2cc(Cl)c3cccnc3c2O)cc1 (stereo unspecified)			
1.59	> 32	6.12	> 32	COc1cccc(C(=O)NC(c2ccc3c(c2)OCO3)c2cc(Cl)c3cccnc3c2O)c1 (stereo unspecified)	5.48	5.35	
